Screening data deposited in PubChem BioAssay by Sanford-Burnham Center for Chemical Genomics.
mIAP inh: blocks mouse intestinal alkaline phosphatase | purified mouse IAP, CDP-Star luminescence, 30 min | inhibition, % at 10 µM | 330,000 compounds, 0.2% hits;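 active means inhibition of at least 40% at 10 µM in the primary screen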;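 further: plate controls were DMSO with enzyme for no effect and no enzyme wells for full effect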
mIAP activ: increases mouse intestinal alkaline phosphatase activity. AID 2805. activation factor at 10 µM. 330,000 compounds, 0.24% hits. muIAP, CDP-Star luminescence, 30 min; hits give high values; 1 = vehicle-only enzyme signal, 0 = enzyme-free wells;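 active means activation factor of at least 2 at 20 µM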
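also added = chemiluminescent substrate CDP-Star | test system = mouse IAP enzyme | signal = chemiluminescence readout | compound = DMSO-dissolved test compounds | incubation = 30 min at room temperature | benchmarks = DMSO wells, no-enzyme wells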
hIAP block: blocks human intestinal alkaline phosphatase; P09923; purified IAP, CDP-Star luminescence, 30 min; inhibition, % at 10 µM; 330,000 compounds, 0.12% hits; AID 2544;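 active means inhibition reaching a set limit with compound at 10 µM in the primary screen, cut at about 35% in these data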;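 further: plate controls were DMSO wells with enzyme for no effect and no-enzyme buffer wells for full effect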
Target sequence (P09923 whole entry, looked up): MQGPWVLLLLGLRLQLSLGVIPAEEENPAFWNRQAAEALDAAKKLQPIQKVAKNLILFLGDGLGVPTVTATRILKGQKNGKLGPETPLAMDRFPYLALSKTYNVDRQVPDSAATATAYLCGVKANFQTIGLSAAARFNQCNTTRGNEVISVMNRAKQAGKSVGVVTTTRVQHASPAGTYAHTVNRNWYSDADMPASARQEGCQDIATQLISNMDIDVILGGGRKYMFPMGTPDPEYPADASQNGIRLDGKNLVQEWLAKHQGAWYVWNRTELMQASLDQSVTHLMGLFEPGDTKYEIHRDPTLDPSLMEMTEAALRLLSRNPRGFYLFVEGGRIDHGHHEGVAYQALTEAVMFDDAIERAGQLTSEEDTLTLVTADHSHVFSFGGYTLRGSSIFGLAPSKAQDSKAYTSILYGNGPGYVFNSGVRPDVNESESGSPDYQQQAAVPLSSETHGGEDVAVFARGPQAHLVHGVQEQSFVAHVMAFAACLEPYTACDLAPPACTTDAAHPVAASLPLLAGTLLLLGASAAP
bIAP act: intestinal alkaline phosphatase (bovine) activation | AID 1016 | 200,000 compounds, 0.17% hits | purified bovine IAP, CDP-star luminescence, 30 min; hits give high values; fold of DMSO-control signal, blank-subtracted | activation factor at 20 µM;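 active means activation factor of 2 or more at 20 µM, a signal rise over negative controls twice the positive control's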
hIAP act: human IAP activation; purified human IAP, CDP-Star luminescence, 30 min; hits give high values; 1 = vehicle-only enzyme, 0 = enzyme-free background; activation factor at 10 µM; 330,000 compounds, 0.16% hits;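 active means activation factor of the enzyme at least 2-fold when tested at 20 µM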
bIAP inhibitor: intestinal alkaline phosphatase (bovine) inhibition. inhibition, % at 20 µM. purified bovine IAP, CDP-star luminescence, 30 min. AID 1019. 190,000 tested, under 10 active;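 active means over 50% inhibition of intestinal alkaline phosphatase at 20 µM in the single-dose screen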
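Assay system – bovine IAP enzyme · Quantity – bovine IAP at 1/65,000,000 final dilution · Detection – CDP-star luminescence signal · Times – 30 min reaction at room temperature · Also added – CDP-star substrate at 30 µM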
hIAP act conf: human IAP activation confirmation; AID 434926; purified IAP, CDP-Star luminescence, 30 min; hits give low values; activation (%Activity, negative = activation), % at 8.3 µM; 880 compounds, 10% hits; shares compounds with hIAP act;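 active means at least twofold enzyme activation in any of six single-dose repeats, which the averaged readout prints as negative percent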
The depositor's hits bear a star; · = no result given. Most compounds without a hit are left out; they make up all but 0.79% or so of the library.

SMILES	mIAP inh	mIAP activ	hIAP block	bIAP act	hIAP act	bIAP inhibitor	hIAP act conf
COc1ccc(N=Nc2ccc(O)c3ncccc23)cc1	-9	1.1	-14	·	1.1	·	·
CCOC(=O)C1=C(COC(=O)COc2ccccc2C#N)NC(=O)NC1C (stereo unspecified)	4	0.96	3	·	0.97	·	·
CC(=O)Nc1cccc(N(C)S(C)(=O)=O)c1	-6	1.1	-16	0.9	1.2	8	·
CCNC(=O)Cc1c(OC)ccc2cc(Br)ccc12	0	1	43*	1	0.57	4	16
CNC(=S)NNC(=O)c1cccn(Cc2ccc(Cl)c(Cl)c2)c1=O	22	0.78	-81	1.2	1.8	-19	·
O=C(Nc1ccc(Cl)cc1)/C(=C/c1ccc([N+](=O)[O-])cc1)c1nc2ccccc2s1	·	·	·	1	·	1	·
CC(C)CCNc1ncnc2c1nnn2Cc1ccccc1Cl	4	0.96	80*	0.9	0.2	7	40
Cc1cc(C)cc(CC(Cc2nc3ccccc3[nH]2)c2nc3ccccc3[nH]2)c1 (stereo unspecified)	-38	1.4	-112	5.2*	2.1*	-422	-323*
O=C(N/N=C/c1ccc2c(c1)OCO2)C1CC1	-1	1	-10	·	1.1	·	·
COc1cccc(Cn2cccc(NC(=O)NCc3ccccc3)c2=O)c1	5	0.95	38*	·	0.61	·	9
CCOc1ccc(CC(=O)NNC(=S)NCCc2ccccc2)cc1	6	0.94	-105	1.2	2*	-15	78
O=C(NCCN1CCCCC1)Nc1ccc(F)c(Cl)c1	-14	1.1	10	0.9	0.9	10	·
Cc1ccc(SC[C@H](Cc2ccccc2)N2CC[C@@H](NC(=O)OCc3ccccc3)CCC2=O)cc1	-25	1.2	20	·	0.8	·	·
C/C(=N\NC(=O)C1CCCC1)c1ccc(C(C)C)cc1	-3	1	-13	·	1.1	·	·
Nc1oc2ccccc2c(=O)c1C=O	11	0.89	73*	0.9	0.27	7	15
Cc1ccc2nc(Cc3ccc(N)cc3)[nH]c2c1	-16	1.2	-13	1.1	1.1	-11	·
O=C(CCN1C(=O)/C(=C/c2ccccc2Cl)SC1=S)NNC(=O)c1ccccc1O	27	0.73	-108	·	2.1*	·	62
CC1Cn2c(nnc2-c2ccc(F)cc2)S1 (stereo unspecified)	-10	1.1	0	1	1	4	·
COC(=O)Cn1ncc(N(C)Cc2ccccc2)c(Cl)c1=O	-9	1.1	-20	·	1.2	·	·
O=Nc1[nH]c(=O)c(/C=C(\O)c2ccccc2)nc1NO	15	0.85	-113	·	2.1*	·	-85*
Cc1ccc(C(=O)Nc2ccncc2)cc1[N+](=O)[O-]	3	0.97	-21	·	1.2	·	·
COc1cc(CN2CCc3ccc(NC(=O)CCc4ccccc4OC)cc3C2)ccc1O	-20	1.2	36*	·	0.64	·	-24
COc1ccc(C)cc1NC(=O)CSc1nc2ccccc2nc1N1CC(C)OC(C)C1 (stereo unspecified)	10	0.9	19	·	0.81	·	·
O=C(c1ccccc1)c1cccc[n+]1[O-]	8	0.92	8	·	0.92	·	·
CCOC(=O)c1c(NC(=O)Cn2cc([N+](=O)[O-])cn2)sc2c1CCC2	7	0.93	36*	1	0.65	-4	-91*
SMILES	mIAP inh	mIAP activ	hIAP block	bIAP act	hIAP act	bIAP inhibitor	hIAP act conf
Cc1nnc(N2CCc3ccccc3C2)[nH]c1=O	5	0.95	36*	0.9	0.64	6	-43
COc1ccc(C(=O)NCC(=O)NCC(c2ccco2)N(C)C)cc1OC (stereo unspecified)	4	0.96	44*	0.9	0.56	9	6
CCn1cc(C(=O)Nc2ncccc2O)c(=O)c2cc(F)c(N3CCN(C(=O)c4ccco4)CC3)cc21	9	0.91	7	·	0.93	·	·
COc1ccc(-c2ccc(NS(=O)(=O)c3cc([N+](=O)[O-])c(C)c([N+](=O)[O-])c3)cc2)nn1	4	0.96	0	·	1	·	·
Cc1ccc(S(=O)(=O)N2CCOC23CCN(S(=O)(=O)c2c(C)cc(C)cc2C)CC3)cc1	8	0.93	0	·	0.99	·	·
COc1ccc(N2CCN(C(=O)CSc3nnc4c5cc(C)ccc5n(C)c4n3)CC2)cc1	7	0.93	-160	0.9	2.6*	7	-69
O=c1c2c(-c3cccs3)csc2ncn1-c1ccc(Br)cc1	14	0.86	61*	0.9	0.39	6	-112*
CN(C)c1nc(NC(C)(C)C)nc(SCC(=O)Nc2ccccc2)n1	-16	1.2	5	1.1	0.95	-7	·
CC1=NN(c2ccccc2)C(=O)/C1=C\C=C1\N(C)c2ccccc2C1(C)C	40*	0.6	40*	1	0.6	0	-24
C[C@H](CO)N1C[C@H](C)[C@@H](CN(C)S(=O)(=O)c2cccs2)Oc2ccc(NS(=O)(=O)c3ccc(F)cc3)cc2C1=O	-7	1.1	2	·	0.98	·	·
Cc1ccc(NC(=O)c2ccc3snnc3c2)cc1C	7	0.93	-2	·	1	·	·
CN(CCNC(=O)C1CCCN(c2ncnc3c2nc2n3CCCCC2)C1)Cc1ccccc1 (stereo unspecified)	0	1	-23	·	1.2	·	·
O=C(NNC(=O)c1ccc(Br)o1)c1csc(N2CCOCC2)n1	11	0.89	-115	·	2.2*	·	10
CCOc1ccc(C(CC(=O)O)NC(=O)c2cccs2)cc1OC (stereo unspecified)	-7	1.1	-1	1	1	4	·
CCCC(CCC)C(=O)NCCN1CCOCC1	1	0.99	39*	1	0.61	3	-35
C=CCn1c(CNS(=O)(=O)c2ccc(Cl)cc2)n[nH]c1=S	16	0.83	42*	·	0.58	·	-26
C[C@@H](CC#N)CN1CC[C@H](C(C)(C)C)CCC1=O	-1	1	3	·	0.97	·	·
O=C(COC(=O)c1ccc(S(=O)(=O)N2CCCCC2)cc1)NCc1ccccc1	2	0.98	-25	·	1.2	·	·
CCc1ccc(-n2c(SCC(=O)Nc3cc(C)[nH]n3)nc3[nH]ncc3c2=O)cc1	6	0.94	-118	1.6	2.2*	-63	-5
Cc1ccccc1-c1nc(C#N)c(N2CCCCC2)o1	4	0.96	16	·	0.84	·	·
Cc1ccc(S(=O)(=O)NCCC(=O)NNC(=O)COc2ccc(Br)cc2)cc1C	-6	1.1	-148	·	2.5*	·	41
CCOC(=O)c1c(-c2ccccc2)csc1NC(=O)COc1ccc2c(C)cc(=O)oc2c1	-8	1.1	44*	0.9	0.56	7	-19
